Laboratory results as given in ChEMBL document CHEMBL1144837, “Antimitotic and antiproliferative activities of chalcones: forward structure-activity relationship” (J Med Chem, 2008).

Tests used:
K562 [1] = assay: Cell cycle arrest in human K562 cells assessed as accumulation at G2/M phase at 10 uM after 24 hrs by flow cytometry; assay type: functional
How it was run: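 K562 cells exposed 24 h at 10 µM, then stained with propidium iodide at 4 °C overnight and analysed by flow cytometry. After doublets and aggregates were excluded on an FL2-area/FL2-width plot, cells were assigned to G0/G1, S and G2/M, and the G2/M fraction was scored.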

HCT-116 = assay: Cytotoxicity against human HCT116 cells after 24 hrs by MTT assay; assay type: functional, cell-based; details: HCT-116, 24 h
How it was run: (§1)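 MTT viability assay: exponentially growing cells were seeded at 3 × 10^3 cells/well and held 24 h before drug addition. Formazan was dissolved in isopropanol and read by absorbance relative to untreated wells. IC50 is the concentration giving 50% growth loss against a control-cell standard curve after 24 h incubation. Run in triplicate, at least three separate experiments.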

[2] = Cytotoxicity against human HNO150 cells after 24 hrs by MTT assay; assay type: functional, cell-based; details: HNO150, 24 h; how it was run: as §1
N2a = assay: Cytotoxicity against mouse N2A cells after 24 hrs by MTT assay; assay type: functional, cell-based; how it was run: as §1
L1210 = assay: Cytotoxicity against mouse L1210 cells after 24 hrs by MTT assay; assay type: functional, cell-based; details: L1210, 24 h; how it was run: as §1
RL = assay: Cytotoxicity against human RL cells after 24 hrs by MTT assay; assay type: functional, cell-based; how it was run: as §1
NIH3T3 = assay: Cytotoxicity against mouse NIH3T3 cells after 24 hrs by MTT assay; assay type: functional, cell-based; details: NIH3T3, 24 h; how it was run: as §1
[3] = Cytotoxicity against human Messa cells after 24 hrs by MTT assay; assay type: functional, cell-based; details: MES-SA; how it was run: as §1
CCRF-CEM = assay: Cytotoxicity against human CEM cells after 24 hrs by MTT assay; assay type: functional, cell-based; how it was run: as §1
SW48 = assay: Cytotoxicity against human SW48 cells after 24 hrs by MTT assay; assay type: functional, cell-based; details: SW48, 24 h; how it was run: as §1
MCF7 = assay: Cytotoxicity against human MCF7 cells after 24 hrs by MTT assay; assay type: functional, cell-based; details: MCF7, 24 h; how it was run: as §1
K562 [4] = assay: Cytotoxicity against human K562 cells after 24 hrs by MTT assay; assay type: functional, cell-based; details: K562, 24 h; how it was run: as §1

Row | SMILES | Activity (K562 [1]) [%] | further results
1 | COc1cccc(OC)c1C(=O)/C=C/c1cccc(Cl)c1 | 19 | 
2 | COc1ccc(C(=O)/C=C/c2ccc(OC)c(OC)c2OC)c(O)c1 | 20 | 
3 | COc1cc(OC)c(/C=C/C(=O)c2c(OC)cccc2OC)c(OC)c1 | 84 | IC50 (HCT-116): 450 nM; IC50 [2]: 1300 nM; IC50 (N2a): 2200 nM; IC50 (L1210): 7000 nM; IC50 (RL): 800 nM; IC50 (NIH3T3): 30000 nM; IC50 [3]: 1000 nM; IC50 (CCRF-CEM): 650 nM; IC50 (SW48): 250 nM; IC50 (MCF7): 60000 nM; IC50 (K562 [4]): 50000 nM
4 | COc1ccc(C(=O)/C=C/c2c(F)cccc2Cl)c(O)c1 | 19 | 
5 | COc1ccc(C(=O)/C=C/c2ccccc2Cl)c(OC)c1 | 42 | 
6 | COc1cccc(OC)c1C(=O)/C=C/c1ccc(C(F)(F)F)cc1 | 23 | 
7 | COc1cccc(OC)c1C(=O)/C=C/c1ccccc1Cl | 23 | 
8 | COc1cc(/C=C/C(=O)c2ccc(OC)cc2O)cc(OC)c1 | 40 | 
9 | COc1cccc(/C=C/C(=O)c2ccc(OC)cc2O)c1 | 26 | 
10 | COc1cc(OC)c(/C=C/C(=O)c2c(OC)cc(N)cc2OC)c(OC)c1 | 74 | 
11 | COc1ccc(C(=O)/C=C/c2c(OC)cc(OC)cc2OC)c(OC)c1 (stereo in doubt; 3) | 86 | 
12 | CCOc1cccc(OCC)c1C(=O)/C=C/c1c(OC)cccc1OC | 14 | 
13 | COc1ccc(C(=O)/C=C/c2cccc(F)c2)c(OC)c1 | 32 | 
14 | COc1cc(/C=C/C(=O)c2c(OC)cccc2OC)cc(OC)c1OC | 25 | 
15 | COc1ccc(C(=O)/C=C/c2ccccc2Cl)c(O)c1 | 67 | 
16 | COc1cc(O)c(C(=O)/C=C/c2ccccc2OC)c(OC)c1 | 41 | 
17 | COc1cc(O)c(C(=O)/C=C/c2cccc(F)c2)c(OC)c1 | 48 | 
18 | O=C(/C=C/c1c(Cl)cccc1Cl)c1ccccc1 | 28 | 
19 | COc1cc(OC)c(/C=C/C(=O)c2ccc(Cl)c(Cl)c2)c(OC)c1 | 30 | 
20 | COc1cc(O)c(C(=O)/C=C/c2ccccc2Cl)c(OC)c1 | 43 | 
21 | COc1cc(O)c(C(=O)/C=C/c2ccc3c(c2)OCO3)c(OC)c1 | 13 | 
22 | CCOc1ccc(/C=C/C(=O)c2c(OCC)cccc2OCC)c(OCC)c1 | 11 | 
23 | COc1ccc(C(=O)/C=C/c2c(Cl)cccc2OC)c(O)c1 | 45 | 
24 | COc1cccc(/C=C/C(=O)c2c(OC)cccc2OC)c1 | 29 | 
25 | COc1ccc(C(=O)/C=C/c2cc(OC)c(OC)c(OC)c2)c(O)c1 | 20 | 
26 | COc1ccc(C(=O)/C=C/c2cccc(F)c2)c(O)c1 | 40 | 
27 | COc1cccc(OC)c1C(=O)/C=C/c1c(OC)c(F)c(OC)c(F)c1OC | 46 | 
28 | COc1ccc(C(=O)/C=C/c2ccc(OC)c(OC)c2)c(O)c1 | 18 | 
29 | COc1ccc(/C=C/C(=O)c2ccc(OC)cc2OC)c(OC)c1 | 25 | 
30 | CCOc1cccc(OCC)c1C(=O)/C=C/c1c(OC)cc(OC)cc1OC | 10 | 
